B1: tRNA (parent)
chain: GUUCCGUUGGCGUAAUGGUAACGCGUCUCCCUCCUAAGGAGAAGACUGCGGGUUCGAGUCCCGUACGGAACG

Variants of: B1
Test: yeast fitness, log relative to wild type (ln ratio); higher = fitter; tRNA-Arg(CCU), competitive growth, 37 C, 1 M NaCl
How it was run: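 Fitness is the natural log of a genotype's generation count divided by that of the wild type. A combinatorial library of tRNA-Arg(CCU) variants sat on a HIS3 centromeric plasmid in BY4742 lacking the chromosomal gene, from two independent transformations. Pools grew 4 generations in SC-HIS at 30 °C, then ~6.5 generations (~26.5 h) in SC-HIS 1M NaCl at 37 °C, with three outputs per input. Generations came from OD-scaled log2 output/input frequency, inverse-variance weighted across replicates, with variants counted by 125 bp paired-end Illumina sequencing.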

Variant	yeast fitness (ln)
G1A U2C G6U C46U C66A C71U	-0.0738
G1A U2C G6A C46U C66U	-0.16
G1A U2C G6U C46U C66A A69G A70G C71U	-0.0207
G1A U2G A43C C46U C66U A69G A70U C71U	-0.341
G1A U2C G6A C27U C46U C66U C71U	-0.348
G1A U2C G6U C27U C46U A70G C71U	-0.203
G1A U2C G6U C27U A70U C71U	-0.287
G1A U2C G6A C27U A43C C46U C66U C71U	-0.128
G1A U2C G6A C27U A43C C66U A69G A70G C71U	-0.255
G1A U2G C27U	-0.0429
G1A U2C G6U A69G A70U	-0.152
G1A U2C G6U A43C C46U A70U C71U	-0.144
G1A U2C G6U C46U A69G A70G C71U	-0.15
G1A U2G A69G	-0.104
G1A U2G A43C C66A A69G A70G C71U	-0.329
G1A U2C G6U C27U C46U C66A A69G A70G C71U	-0.0613
G1A U2G A43C C71U	-0.129
G1A U2G A43C C46U C66U A70G	-0.22
G1A U2G A43C C46U C66U A70U	-0.141
G1A U2C G6A C27U A43C C46U A70U C71U	-0.153
G1A U2C G6U C46U C66U A69G A70U	-0.156

Variant	yeast fitness (ln)
G1A U2C G6U C46U C66U A69G A70G	-0.183
G1A U2C G6U C27U C46U A69G C71U	-0.166
G1A U2C G6U C27U A43C C46U C66A A70G C71U	-0.0221
G1A U2C G6U A43C C46U A69G A70G C71U	-0.124
G1A U2G A43C C46U C66A A69G A70G C71U	-0.24
G1A U2G A43C A69G A70G	-0.172
G1A U2G A43C A69G A70U	-0.159
G1A U2C G6U C27U A43C C46U C66A A70U C71U	-0.124
G1A U2G C27U A43C C46U A69G A70G C71U	-0.221
G1A U2G A43C C46U A69G A70U C71U	-0.29
G1A U2C G6U C27U A43C C66U A69G A70G C71U	-0.117
G1A U2C G6A C46U C66U A69G A70G C71U	-0.0172
G1A U2C G6U C46U A70U	-0.0682
G1A U2C G6U C46U A70G	-0.239
G1A U2G C27U A43C A69G C71U	-0.37
G1A U2C G6U A43C C46U	0.0223
G1A U2C G6U A70G C71U	-0.0526
G1A U2C G6U C27U A43C C46U A69G A70G C71U	-0.267
G1A U2G A70U	-0.124
G1A U2G A70G	-0.0928
G1A U2G A69G A70G	-0.118

Variant	yeast fitness (ln)
G1A U2G A69G A70U	-0.232
G1A U2G A43C C66U A69G C71U	-0.497
G1A U2G A43C C46U A69G A70U	-0.132
G1A U2G A43C C46U A69G A70G	-0.141
G1A U2C G6U A43C C46U C66A C71U	-0.3
G1A U2G C27U A43C C46U A70G	-0.124
G1A U2G C27U A43C C46U A70U	-0.229
G1A U2C G6U A43C C46U C66A A69G A70U	-0.0654
G1A U2C G6U A43C C46U C66A A69G A70G	-0.25
G1A U2C G6U A43C C46U C66U A70G C71U	-0.267
G1A U2C G6A C46U A70U C71U	-0.00949
G1A U2C G6U C27U C46U C66A A70U C71U	-0.264
G1A U2C G6U C66U A69G A70U	-0.244
G1A U2C G6U C66U A69G A70G	-0.362
G1A U2C G6U C27U A43C C66A A70G C71U	-0.0539
G1A U2G A69G A70U C71U	-0.0282
G1A U2C G6U C27U C46U C66U C71U	-0.196
G1A U2C G6A C46U C66U A70G C71U	0.0112
G1A U2C G6A C27U A43C C46U A70G C71U	-0.149
G1A U2C G6A C27U C46U C66U A70G C71U	-0.00474
G1A U2C G6U A43C C46U A70G C71U	-0.359

Variant	yeast fitness (ln)
G1A U2C G6A C46U	0.00156
G1A U2C G6U A43C C66A A70G C71U	-0.0204
G1A U2C G6U A43C A69G A70U C71U	-0.248
G1A U2C G6A C27U A43C C46U C66U A69G A70G	-0.0972
G1A U2C G6A C27U A43C C46U C66U A69G A70U	-0.416
G1A U2C G6A C46U C66U A69G A70U C71U	-0.339
G1A U2C G6U C27U C66A A70G	-0.141
G1A U2C G6U C46U C66A	-0.141
G1A U2C G6U A43C A70G C71U	-0.198
G1A U2C G6U A69G A70G C71U	-0.367
G1A U2C G6U C27U C66U A70U	-0.176
G1A U2G A43C C66U A69G A70G C71U	-0.457
G1A U2C G6A C27U A43C C46U A69G A70G	-0.225
G1A U2C G6A C27U A43C C46U A69G A70U	-0.132
G1A U2C G6A C46U C66A A70U C71U	-0.102
G1A U2C G6A C27U C46U C66U A70U	-0.0971
G1A U2C G6A C27U C46U C66U A70G	-0.0633
G1A U2C G6U A43C C46U C66U A70U	-0.167
G1A U2G A69G A70G C71U	-0.438
G1A U2G A43C C46U A70G	-0.114
G1A U2G A43C C46U A70U	-0.163

— the RNAGym collection of RNA variant scans (doi:10.1038/s41586-018-0170-7)
